hERG rescue: hERG (human) protection from proarrhythmic block; Q12809; CHO-hERG, FluxOR thallium flux, dofetilide IC70 present; activation (rescue from dofetilide block), less the hit threshold, % at 10 µM; actives 0.51% (n = 310,000); AID 1511;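 active means activation above the mean of controls blocked by dofetilide plus 5 SD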;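 further: thallium influx through hERG after potassium depolarization seen as dye fluorescence rise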
KCNK9 inh: blocks the human KCNK9 two-pore domain potassium channel | HEK293 KCNK9, FluxOR thallium flux fluorescence; active compounds read low | B-score at 10 µM | actives 1.2% (n = 310,000) | AID 488922;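 active means ratio B-score over 3 SD below the library mean, with starting fluorescence within 5 SD of its mean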;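 further: negative B-score means less thallium flux so channel inhibition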
KCNQ1 block: blocks the human KCNQ1 potassium channel; B-score at 10 µM; CHO-K1 KCNQ1, FluxOR thallium flux fluorescence; active compounds read high; actives 1.3% (n = 310,000);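 active means compounds whose thallium flux B-score, printed positive for inhibition, exceeds three library SD while starting fluorescence stays within three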;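 further: channel opened by potassium depolarization with thallium stimulus after 20 min compound exposure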
Target sequence (P51787 whole entry, looked up): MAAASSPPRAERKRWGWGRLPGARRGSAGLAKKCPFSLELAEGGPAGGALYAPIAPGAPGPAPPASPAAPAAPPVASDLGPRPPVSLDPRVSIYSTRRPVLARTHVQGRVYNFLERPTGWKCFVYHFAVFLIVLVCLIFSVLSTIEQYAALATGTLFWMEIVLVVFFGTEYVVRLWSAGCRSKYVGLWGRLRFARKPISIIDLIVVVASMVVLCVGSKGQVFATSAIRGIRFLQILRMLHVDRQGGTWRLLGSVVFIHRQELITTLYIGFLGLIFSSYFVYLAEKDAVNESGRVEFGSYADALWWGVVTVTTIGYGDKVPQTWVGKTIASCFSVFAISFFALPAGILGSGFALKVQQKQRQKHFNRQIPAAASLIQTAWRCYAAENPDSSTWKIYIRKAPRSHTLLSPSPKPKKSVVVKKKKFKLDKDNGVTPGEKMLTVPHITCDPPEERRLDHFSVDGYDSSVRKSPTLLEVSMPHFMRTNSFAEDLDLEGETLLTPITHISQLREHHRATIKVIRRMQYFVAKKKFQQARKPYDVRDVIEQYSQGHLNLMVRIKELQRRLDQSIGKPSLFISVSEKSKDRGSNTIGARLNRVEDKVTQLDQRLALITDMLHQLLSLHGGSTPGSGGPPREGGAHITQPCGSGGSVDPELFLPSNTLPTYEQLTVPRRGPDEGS
KCNQ1 act: potentiates or activates the human KCNQ1 potassium channel; P51787; CHO-K1 KCNQ1, thallium flux FluxOR fluorescence; active compounds read high; B-score at 10 µM; actives 0.35% (n = 310,000); AID 2648;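 active means fluorescence ratio B-score, a plate-corrected score, at least three library SD, with initial intensity B-score within 5 SD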
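System: CHO-K1 cells stably expressing KCNQ1 / Medium: assay buffer for compound exposure, DMSO matched across wells / Reagent: thallium- and potassium-containing depolarizing buffer / Compound: one concentration, matched DMSO / Incubation: 20 min compound pretreatment at room temperature / Measured by: kinetic FluxOR fluorescence, 10 s baseline plus 110 s post-stimulus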
KCNK3 inh: human KCNK3 channel inhibition, primary screen. actives 0.84% (n = 340,000). O14649. CHO-KCNK3 thallium flux, FluxOR fluorescence; active compounds read low. B-score at 10 µM;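 active means B-score under library mean minus 4 SD, starting fluorescence ratio at most library mean plus 5 SD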;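 further: more negative B-score means stronger inhibition of thallium flux through KCNK3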
KCNQ1 inh valid: reconfirmed blocker of the human KCNQ1 potassium channel. inhibition, % at 10 µM. KCNQ1 cell line, FluxOR thallium flux fluorescence. shares compounds with KCNQ1 block. actives 93% (n = 1,600);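 active means primary screen active, with duplicate mean exceeding buffer control mean plus 3 SD of buffer wells, cut at about 28% in these data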
CHO Tl flux: KCNQ1 inhibitor counter-screen hit in parental CHO cells; shares compounds with KCNQ1 block; parental CHO-K1, FluxOR thallium flux fluorescence ratio; active compounds read low; zero means no signal rise above baseline; fluorescence ratio (Tl flux) at 10 µM; actives 21% (n = 1,600);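 active means mean of duplicate thallium-flux fluorescence ratios in parental host cells more than 5 SD below the buffer control mean, cut at about 0.38 in these data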;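 further: ratio is peak minus minimum fluorescence divided by baseline fluorescence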
KCNQ1 APC inh: human KCNQ1 inhibition validated by electrophysiology | actives 20% (n = 490) | AID 624120 | calls only at 10 µM | KCNQ1-CHO cells, automated patch clamp current | shares compounds with KCNQ1 block;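 active means KCNQ1 current drop exceeding 3 SD of negative control wells, seen in both duplicate runs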;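 further: steady state current during a 2 s step from -80 to +40 mV; negative values mean current inhibition and positive values mean potentiation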
KCNQ2 spec: rat KCNQ2 inhibition in KCNQ1 inhibitor specificity screen. inhibition, % at 10 µM. shares compounds with KCNQ1 block. actives 71% (n = 1,600). KCNQ2 cells, FluxOR thallium flux fluorescence. AID 651746;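 active means mean percent inhibition of the KCNQ2 thallium signal more than 5 SD above the buffer-only control wells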;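 further: KCNQ2 expressed in CHO cells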
KCNQ1-KCNE1 inh: human KCNQ1/KCNE1 inhibition in KCNQ1 specificity screen | shares compounds with KCNQ1 block | KCNQ1/KCNE1 cells, FluxOR thallium flux fluorescence | inhibition, % at 10 µM | actives 77% (n = 1,600) | AID 652147;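 active means mean percent inhibition of duplicate wells above the buffer-only control mean plus 3 SD of those controls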
Large screens that a line does not name were inactive (follow-up assays come after a bar, where shown). An excerpt weighted towards active compounds, which were near 3.1% of everything screened.

Nc1nnc(SCC(=O)NNC(=O)c2ccc(F)cc2)s1	none (no result: hERG rescue, KCNK9 inh, KCNQ1 block, KCNQ1 act)
CCN(CC)c1ccc(C(=O)OCC(=O)Nc2ccccc2-c2ccccc2)cc1	KCNQ1 block 12 | KCNQ1 inh valid 108.0 | CHO Tl flux inactive | KCNQ1 APC inh inactive | KCNQ2 spec 96.0% | KCNQ1-KCNE1 inh 161.0%
Cc1ccc(C)c(NC(=O)CN(C)C(=O)c2oc3c(Cl)cccc3c2C)c1	none
Cc1ccccc1C(=O)NNC(=S)NC(=O)c1cccs1	none
OCCC1CN(Cc2cccnc2)CCN1CCc1ccccc1 (configuration not stated)	KCNQ1 block 7 | KCNQ1 inh valid inactive | CHO Tl flux inactive | KCNQ2 spec inactive | KCNQ1-KCNE1 inh inactive
CCn1c(=NC(=O)C2COc3ccccc3O2)sc2c(C)ccc(OC)c21 (configuration not stated)	KCNK9 inh -7.99, KCNQ1 block 7 | KCNQ1 inh valid 85.0 | CHO Tl flux inactive | KCNQ2 spec 110.3% | KCNQ1-KCNE1 inh 121.0%
O=C(Nc1cccc(Cl)c1)OCCN1CCN(Cc2ccccc2)CCC1=O	KCNQ1 block 11 | KCNQ1 inh valid 69.5 | CHO Tl flux inactive | KCNQ2 spec 99.0% | KCNQ1-KCNE1 inh 46.5%
COc1ccc(Nc2nc(NCC3CCCO3)c3ccccc3n2)c(OC)c1 (configuration not stated)	none
O=c1cc2c(c(-c3ccccc3)n1Cc1ccccc1)[C@H](CCO)NC2	none (no result: hERG rescue, KCNK9 inh, KCNQ1 block, KCNQ1 act)
CN1c2ccccc2C(C)(C)C12C=Cc1cc(O)ccc1O2 (configuration not stated)	KCNQ1 block 9 | KCNQ1 inh valid 131.5 | CHO Tl flux 0.358 | KCNQ2 spec 128.3% | KCNQ1-KCNE1 inh 168.5%
CN(CC(=O)NCc1ccccc1)Cc1ccc(Cl)cc1	none
O=C(Nc1cccc(F)c1)N1CC=C(c2ccc(Cl)cc2)CC1	KCNQ1 block 13 | KCNQ1 inh valid 131.5 | CHO Tl flux inactive | KCNQ1 APC inh inactive | KCNQ2 spec 102.7% | KCNQ1-KCNE1 inh 168.5%
CCOC(=O)C1CCN(c2ncnc3c2c(-c2ccccc2)cn3-c2ccccc2)CC1	KCNQ1 block 9 | KCNQ1 inh valid 137.5 | CHO Tl flux inactive | KCNQ1 APC inh inactive | KCNQ2 spec 104.0% | KCNQ1-KCNE1 inh active
Cc1ccc(C)c(OCc2cc(C(=O)N3CCN(c4ccccc4)CC3)no2)c1	KCNQ1 block 7 | KCNQ1 inh valid 73.5 | CHO Tl flux inactive | KCNQ2 spec 98.0% | KCNQ1-KCNE1 inh 65.0%
Cc1nn2c(NCCN3CCOCC3)c3c(nc2c1-c1ccccc1)CCCC3	KCNQ1 block 7 | KCNQ1 inh valid 57.5 | CHO Tl flux inactive | KCNQ2 spec 81.7% | KCNQ1-KCNE1 inh 73.0%
CCc1ccc(-c2nc(CSCC(=O)N3CCN(c4ccccn4)CC3)c(C)o2)cc1	none
O=C1COc2ccc(C(=O)NCc3ccc4c(c3)OCO4)cc2N1	KCNQ1 block 7 | KCNQ1 inh valid 103.5 | CHO Tl flux inactive | KCNQ1 APC inh active | KCNQ2 spec 86.3% | KCNQ1-KCNE1 inh 112.5%
Nc1c(Cl)cc(N=Nc2ccccc2)cc1Cl	none (no result: hERG rescue, KCNK9 inh, KCNQ1 block, KCNQ1 act)
CC1CCCc2sc3nc(NCc4ccco4)n4ncnc4c3c21 (configuration not stated)	KCNQ1 block 8 | KCNQ1 inh valid 101.5 | CHO Tl flux inactive | KCNQ1 APC inh inactive | KCNQ2 spec 84.3% | KCNQ1-KCNE1 inh 146.5%
Cc1ccccc1OCC(=O)Nc1ccccc1C(=O)NC1CC1	KCNQ1 block 10 | KCNQ1 inh valid 92.0 | CHO Tl flux inactive | KCNQ1 APC inh inactive | KCNQ2 spec 123.0% | KCNQ1-KCNE1 inh 128.5%
O=C(c1cc(COc2ccc3ncccc3c2)on1)N1CCCCCC1	KCNQ1 block 7 | KCNQ1 inh valid 114.0 | CHO Tl flux inactive | KCNQ1 APC inh inactive | KCNQ2 spec 100.7% | KCNQ1-KCNE1 inh inactive
Cn1c(=S)c2[nH]c(SCC3CCCO3)nc2n(C)c1=O (configuration not stated)	none (no result: hERG rescue, KCNK9 inh, KCNQ1 block, KCNQ1 act)
CS(=O)(=O)N(CC(=O)O)c1ccc(C23CC4CC(CC(C4)C2)C3)cc1	none
CCOC(=O)N1CCN(S(=O)(=O)CCNC(=O)c2ccc(F)cc2)CC1	none
Cc1ccc(Cl)cc1N1CCN(C(=O)CSc2nnc3n2C(C)(C)Cc2ccccc2-3)CC1	KCNQ1 block 17, KCNK3 inh -9 | KCNQ1 inh valid 148.0 | CHO Tl flux 0.277 | KCNQ2 spec 144.7% | KCNQ1-KCNE1 inh active
CC(C)CC(O)(c1ccccc1)C(CN1CCOCC1)c1ccccc1 (configuration not stated)	none
CC1Nc2ccc(C(=O)NC3CCCCC3)cc2NC1=O (configuration not stated)	none
COc1cc(C2Nc3cc(C)c(C)cc3NC3=C2C(=O)CC(C)(C)C3)ccc1OC(C)=O (configuration not stated)	none
O=S(=O)(Nc1ccc(-n2cccc2)cc1)c1ccc(Cl)c(Cl)c1	KCNQ1 block 10 | KCNQ1 inh valid 105.5 | CHO Tl flux inactive | KCNQ1 APC inh inactive | KCNQ2 spec 117.3% | KCNQ1-KCNE1 inh 162.5%
Cc1ccc(NC(=O)C(NC2CCCc3ccccc32)c2ccccc2)cc1Cl (configuration not stated)	KCNQ1 block 6 | KCNQ1 inh valid 66.0 | CHO Tl flux 0.362 | KCNQ2 spec 100.0% | KCNQ1-KCNE1 inh 99.0%
Cc1cc(C)cc(C(=O)OCC(=O)Nc2ncccn2)c1	none (no result: hERG rescue, KCNK9 inh, KCNQ1 block, KCNQ1 act)
O=C(Nc1cccc(Cl)c1)Nc1ccnc(-c2cccnc2)n1	KCNQ1 block 6 | KCNQ1 inh valid 73.5 | CHO Tl flux inactive | KCNQ2 spec inactive | KCNQ1-KCNE1 inh inactive
Cc1ccc(-c2cc3ccccc3nc2N2CCCC2)cc1	KCNQ1 block 12 | KCNQ1 inh valid 117.5 | CHO Tl flux inactive | KCNQ1 APC inh inactive | KCNQ2 spec 86.7% | KCNQ1-KCNE1 inh 194.5%
O=C(CN1CCN(CCN2C(=O)c3cccc4cccc(c34)C2=O)CC1)c1ccc(F)cc1	none
O=C(NCCN1CCOCC1)c1ccc2c(c1)N(Cc1cccc(F)c1)C(=O)c1ccccc1S2	none

Source: PubChem (Johns Hopkins Ion Channel Center)
